Assay [1] deals with HL-60. As to the kind of experiment: Antiproliferative activity against human HL60 cells assessed as reduction in cell viability incubated for 72 hrs by CCK-8 assay. Format: functional, cell-based. The note with it: HL-60, 72 h. In outline: (§1)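 Cells grown in IMDM with 10% FBS and 1% penicillin–streptomycin at 37 °C in a CO₂ incubator and harvested in log phase. Seeded at 10,000 cells per well in 100 μL medium, cultured 12 h, then given compounds at a range of concentrations for 72 h. CCK-8 added for 1–4 h, absorbance read at 450 nm. IC₅₀ calculated from the dose-response data.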
On the technique in general: Tetrazolium assays rely on reduction of a dye to a coloured formazan, in cell work by metabolically active cells.

Assay [2] has as its target T1, Bromodomain-containing protein 4 (Homo sapiens, UniProt O60885). The assay is described as follows: Displacement of APC-labeled biotinylated-avidin from […]-chelated recombinant human N-terminal GST-tagged BRD4 bromodomain 1 expressed in Escherichia coli preincubated for 15 mins followed by APC-labeled biotinylated-avidin addition and measured after 1 hr under dark condition by TR-FRET assay. A general note: TR-FRET usually uses a lanthanide donor and a delayed reading to cut background.

Assay [3] concerns MV4-11. The assay is described as follows: Antiproliferative activity against human MV4-11 cells assessed as reduction in cell viability incubated for 72 hrs by CCK-8 assay. Format: functional, cell-based. The note with it: MV4-11, 72 h. In outline: as §1
The test system of assay [4] is MV4-11. The assay is described as follows: Induction of apoptosis in human MV4-11 cells assessed as live cell at 0.5 uM after 12 hrs by Annexin V-FITC/propidium iodide staining-based flow cytometric analysis (reference value: 97.99 %). Format: functional. (In general: A flow cytometer gives signals particle by particle.)
Assay [5] relates to MV4-11. The assay is described as follows: Cell cycle arrest in human MV4-11 cells assessed as accumulation at S phase at 5 uM after 12 hrs by propidium iodide staining based flow cytometric analysis (reference value: 38.62%). Format: functional.
Assay [6] deals with MV4-11. As to the kind of experiment: Cell cycle arrest in human MV4-11 cells assessed as accumulation at S phase at 0.5 uM after 12 hrs by propidium iodide staining based flow cytometric analysis (reference value: 38.62%). Format: functional.
Assay [7] deals with MV4-11. The assay is described as follows: Cell cycle arrest in human MV4-11 cells assessed as accumulation at G0/G1 phase at 0.5 uM after 12 hrs by propidium iodide staining based flow cytometric analysis (reference value: 43.91%). Format: functional.
Assay [8] has as its system MV4-11. The assay is described as follows: Cell cycle arrest in human MV4-11 cells assessed as accumulation at G0/G1 phase at 5 uM after 12 hrs by propidium iodide staining based flow cytometric analysis (reference value: 43.91%). Format: functional.
For assay [9], the system named is MV4-11. As to the kind of experiment: Induction of apoptosis in human MV4-11 cells assessed as live cell at 5 uM after 12 hrs by Annexin V-FITC/propidium iodide staining-based flow cytometric analysis (reference value: 97.99 %). Format: functional.
Assay [10] has as its system MV4-11. As to the kind of experiment: Induction of apoptosis in human MV4-11 cells assessed as early apoptotic cell at 0.5 uM after 12 hrs by Annexin V-FITC/propidium iodide staining-based flow cytometric analysis (reference value: 0.56 %). Format: functional.
The subject of assay [11] is MV4-11. The assay is described as follows: Cell cycle arrest in human MV4-11 cells assessed as accumulation at G2/M phase at 5 uM after 12 hrs by propidium iodide staining based flow cytometric analysis (reference value: 18.19%). Format: functional.
Assay [12] has as its system MV4-11. The assay is described as follows: Induction of apoptosis in human MV4-11 cells assessed as necrotic cell at 0.5 uM after 12 hrs by Annexin V-FITC/propidium iodide staining-based flow cytometric analysis (reference value: 0.17 %). Format: functional.
For assay [13], the system named is MV4-11. The assay is described as follows: Cell cycle arrest in human MV4-11 cells assessed as accumulation at G2/M phase at 0.5 uM after 12 hrs by propidium iodide staining based flow cytometric analysis (reference value: 18.19%). Format: functional.
The subject of assay [14] is MV4-11. As to the kind of experiment: Induction of apoptosis in human MV4-11 cells assessed as late apoptotic cell at 0.5 uM after 12 hrs by Annexin V-FITC/propidium iodide staining-based flow cytometric analysis (reference value: 1.28 %). Format: functional.
For assay [15], the system named is MV4-11. As to the kind of experiment: Induction of apoptosis in human MV4-11 cells assessed as early apoptotic cell at 5 uM after 12 hrs by Annexin V-FITC/propidium iodide staining-based flow cytometric analysis (reference value: 0.56 %). Format: functional.
The target of assay [16] is T1, Bromodomain-containing protein 4. As to the kind of experiment: Inhibition of BRD4 in human MV4-11 cells assessed as reduction in c-Myc expression level after 4 hrs by Western blot analysis. Format: cell-based. Put shortly: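 Log-phase MV-4-11 cells (IMDM, 10% FBS, 1% penicillin–streptomycin, 37 °C) were treated with compound for 4 h, then lysed at 4 °C and protein quantified. Lysates were run on SDS-PAGE (10% separating, 4% stacking gel) and transferred to PVDF. Membranes were blocked 2 h in 5% non-fat milk/TBST at room temperature, probed for c-Myc, and band intensity quantified from three independent experiments.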

In assay [17] the test system is MV4-11. The assay is described as follows: Induction of apoptosis in human MV4-11 cells assessed as necrotic cell at 5 uM after 12 hrs by Annexin V-FITC/propidium iodide staining-based flow cytometric analysis (reference value: 0.17 %). Format: functional.
The subject of assay [18] is MV4-11. The assay is described as follows: Induction of apoptosis in human MV4-11 cells after 12 hrs by Annexin V-FITC/propidium iodide staining-based flow cytometric analysis. Format: functional, cell-based.
Assay [19] deals with MV4-11. As to the kind of experiment: Induction of apoptosis in human MV4-11 cells assessed as late apoptotic cell at 5 uM after 12 hrs by Annexin V-FITC/propidium iodide staining-based flow cytometric analysis (reference value: 1.28 %). Format: functional.
Assay [20] has as its system MV4-11. The assay is described as follows: Cell cycle arrest in human MV4-11 cells assessed as accumulation at G1 phase after 12 hrs by propidium iodide staining based flow cytometric analysis. Format: functional.

The structures appear in SMILES notation.

In general, IC50 refers to the concentration at which inhibition is half-maximal. `COc1ccc2c(c1)C(c1ccc(Cl)cc1)=NC(CC(=O)Nc1ccccc1)c1sc(=O)n(C)c1-2` (configuration not stated): the IC50 in [1] is 7.74 µM; in assay [2], 0.2 µM; in assay [3] it was 0.67 µM.

Regarding `CCNC(=O)CC1N=C(c2ccc(Cl)cc2)c2cc(OC)ccc2-c2c1sc(=O)n2C` (configuration not stated), the half-maximal inhibitory concentration (IC50) in assay [1] is 12.8 µM; in [2], 0.74 µM; in assay [3] it was 1.78 µM.

For the compound `CCOC(=O)CC1N=C(c2ccc(Cl)cc2)c2cc(OC)ccc2-c2c1sc(=O)n2C` (configuration not stated), the figures for the IC50 in assay [1], in [2] and in assay [3] were 6.21 µM, 0.42 µM and 0.88 µM, respectively.

Regarding `COc1ccc2c(c1)C(c1ccc(Cl)cc1)=NC(CC(=O)Nc1ccc(F)cc1)c1sc(=O)n(C)c1-2` (configuration not stated), the IC50 in assay [1] amounted to 12.4 µM; in assay [2] it was 0.68 µM; in assay [3] it was 1.44 µM.

As to `COc1ccc2c(c1)C(c1ccc(Cl)cc1)=NC(CC(=O)O)c1sc(=O)n(C)c1-2` (configuration not stated), the IC50 in assay [2] was determined as 0.87 µM; in assay [3], 2.86 µM.

For the compound `COc1ccc2c(c1)C(c1ccc(Cl)cc1)=NC(CC(=O)N1CCCC1)c1sc(=O)n(C)c1-2` (configuration not stated), the IC50 amounted to 10.4 µM in [1], 0.54 µM in assay [2] and 1.12 µM in assay [3].

Turning to `CCCCNC(=O)CC1N=C(c2ccc(Cl)cc2)c2cc(OC)ccc2-c2c1sc(=O)n2C` (configuration not stated), the IC50 in assay [2] amounted to 1.02 µM; in [3] it was 3.48 µM.

As to `COc1ccc2c(c1)C(c1ccc(Cl)cc1)=NC(CC(=O)N1CCCCC1)c1sc(=O)n(C)c1-2` (configuration not stated), the IC50 came to 8.69 µM in assay [1], 0.43 µM in [2] and 0.91 µM in assay [3].

As for `CCOC(=O)CC1OC(c2ccc(Cl)cc2)c2cc(OC)ccc2-c2c1sc(=O)n2C` (configuration not stated), the results for the IC50 in assay [1], in assay [2] and in [3] were 5.44 µM, 0.48 µM and 0.92 µM, respectively.

On to `COc1ccc2c(c1)C(c1ccc(Cl)cc1)=NC(CC(=O)N1CCOCC1)c1sc(=O)n(C)c1-2` (configuration not stated), for which the IC50 in [1] was 7.62 µM; in assay [2], 0.48 µM; in assay [3], 0.94 µM.

`COc1ccc2c(c1)C(c1ccc(Cl)cc1)=NC(CC(=O)NC1CCCC1)c1sc(=O)n(C)c1-2` (configuration not stated): the Activity in assay [4] is on record as 87.61%; in assay [5], 15.23%; in assay [6], 31.2%; in assay [7], 50.67%; in assay [8], 70.68%; in assay [9] it was 26.76%. Further, the Activity in assay [10] came to 6.1%; in [11] it was 14.11%; in assay [12] it was 0.35%; in [13] it was 17.93%; in [14], 5.93%; in assay [15] it was 29.97%. The Activity was 0.42% in assay [17], “Dose-dependent effect” in [18], 42.85% in assay [19] and “Dose-dependent effect” in assay [20]. In addition, in assay [16], the inhibition result is “Dose-dependent effect”. Further, the IC50 in assay [1] is 5.52 µM; in [2], 0.11 µM; in assay [3], 0.42 µM.

`CCNC(=O)C[C@@H]1N=C(c2ccc(Cl)cc2)c2cc(OC)ccc2-n2c(C)nnc21` [MOLIBRESIB]: in [3], the IC50 turned out to be 1.23 µM.

Take `COc1ccc2c(c1)C(c1ccc(Cl)cc1)=NC(CC(=O)NC(C)(C)C)c1sc(=O)n(C)c1-2` (configuration not stated): the IC50 was 5.41 µM in assay [1], 0.16 µM in [2] and 0.64 µM in [3].

`C#CCNC(=O)CC1N=C(c2ccc(Cl)cc2)c2cc(OC)ccc2-c2c1sc(=O)n2C` (configuration not stated): the values for the half-inhibitory concentration (IC50) in assay [1], in assay [2] and in assay [3] were 8.46 µM, 0.21 µM and 0.7 µM, respectively.

As for `COc1ccc2c(c1)C(c1ccc(Cl)cc1)=NC(CC(=O)Nc1ccc(O)cc1)c1sc(=O)n(C)c1-2` (configuration not stated), the IC50 turned out to be 9.05 µM in [1], 0.51 µM in [2] and 1.06 µM in assay [3].

With `Cc1sc2c(c1C)C(c1ccc(Cl)cc1)=N[C@@H](CC(=O)OC(C)(C)C)c1nnc(C)n1-2`, the Activity was determined as 85.57% in assay [4]; 3.35% in assay [5]; 28.09% in assay [6]; 57.35% in [7]; 83.64% in [8]; 9.58% in [9]. The Activity turned out to be 5.23% in assay [10]; 13.01% in assay [11]; 0.06% in assay [12]; 14.56% in assay [13]; 9.14% in [14]; 30.87% in assay [15]. Also, the values for the Activity in assay [17], in [19] and in assay [20] were 0.24%, 59.31% and “Dose-dependent effect”, respectively. The IC50 in assay [1] is 3.46 µM.

As to `COc1ccc2c(c1)C(c1ccc(Cl)cc1)=NC(CC(=O)NC1CC1)c1sc(=O)n(C)c1-2` (configuration not stated), the IC50 in assay [1] is 4.56 µM; in assay [2], 0.14 µM; in assay [3], 0.51 µM.

These data come from ChEMBL document CHEMBL4622959, “Design, synthesis and biological evaluation of novel 6-phenyl-1,3a,4,10b-tetrahydro-2H-benzo[c]thiazolo[4,5-e]azepin-2-one derivatives as potential BRD4 inhibitors” (Bioorg Med Chem, 2020).
